# From ChEMBL document CHEMBL1129275, “Synthesis and in vitro and in vivo characteristics of an iodinated analogue of the beta-adrenoceptor antagonist carazolol” (J Med Chem, 1996)
# Experiments:
# Oryctolagus cuniculus [1] = assay: Cerebral biodistribution pattern of [123I]- ligand was evaluated in cerebellum of anesthetized rabbit after Intravenous injection of 50 uCi after 30 min; type: ADME, organism-based; conditions: in vivo, 0.5 h
# Outline: (§1)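 Male New Zealand white rabbits (2.5–3.5 kg), anesthetized with xylazine 5 mg/kg plus ketamine 30 mg/kg im, given 50 µCi radioligand (specific activity >5000 Ci/mmol) iv via ear vein. Euthanized at set times by pentobarbital 200 mg/kg im, n = 3/time point. Organs removed and weighed, gamma-counted, decay/weight corrected; expressed as % ID x kg body weight/g tissue, mean ± SEM.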
# Oryctolagus cuniculus [2] = assay: Cerebral biodistribution pattern of [123I]- ligand was evaluated in hypothalamus of anesthetized rabbit after Intravenous injection of 50 uCi after 6 hr; type: ADME, organism-based; conditions: in vivo; outline: as §1
# Oryctolagus cuniculus [3] = assay: Biodistribution pattern of [123I]- ligand was evaluated in right atrial muscle of anesthetized rabbit after Intravenous injection of 50 uCi after 6 hr; type: ADME, organism-based, Muscle tissue; conditions: in vivo; outline: as §1
# Oryctolagus cuniculus [4] = assay: Biodistribution pattern of [123I]- ligand was evaluated in spleen of anesthetized rabbit after Intravenous injection of 50 uCi after 30 min; type: ADME, organism-based; conditions: in vivo, 0.5 h; outline: as §1
# Oryctolagus cuniculus [5] = assay: Cerebral biodistribution pattern of [123I]- ligand was evaluated in thalamus of anesthetized rabbit after Intravenous injection of 50 uCi after 30 min; type: ADME, organism-based; conditions: in vivo, 0.5 h; outline: as §1
# Oryctolagus cuniculus [6] = assay: Cerebral biodistribution pattern of [123I]- ligand was evaluated in cerebellum of anesthetized rabbit after Intravenous injection of 50 uCi after 2 hr; type: ADME, organism-based; conditions: in vivo; outline: as §1
# Oryctolagus cuniculus [7] = assay: Biodistribution pattern of [123I]- ligand was evaluated in kidney of anesthetized rabbit after Intravenous injection of 50 uCi after 5 min; type: ADME, organism-based; conditions: in vivo
# Outline: (§2)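 Male New Zealand white rabbits, 2.5–3.5 kg, anesthetized with 5 mg/kg xylazine plus 30 mg/kg ketamine im. Each received 50 uCi radioligand (specific activity > 5000 Ci/mmol) iv via ear vein. Animals were killed with 200 mg/kg pentobarbital im at the set time. Blood was drawn by intracardiac puncture and organs weighed. Gamma counting was decay-corrected, expressed as %ID x kg body weight/g tissue, mean ± SEM, n = 3/time point.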
# Oryctolagus cuniculus [8] = assay: Cerebral biodistribution pattern of [123I]- ligand was evaluated in hypothalamus of anesthetized rabbit after Intravenous injection of 50 uCi after 2 hr; type: ADME, organism-based; conditions: in vivo; outline: as §1
# Oryctolagus cuniculus [9] = assay: Biodistribution pattern of [123I]- ligand was evaluated in left atrial muscle of anesthetized rabbit after Intravenous injection of 50 uCi after 24 hr; type: ADME, organism-based, Muscle tissue; conditions: in vivo; outline: as §2
# Oryctolagus cuniculus [10] = assay: Cerebral biodistribution pattern of [123I]- ligand was evaluated in thalamus of anesthetized rabbit after Intravenous injection of 50 uCi after 24 hr; type: ADME, organism-based; conditions: in vivo; outline: as §1
# Oryctolagus cuniculus [11] = assay: Biodistribution pattern of [123I]- ligand was evaluated in liver of anesthetized rabbit after Intravenous injection of 50 uCi after 4 hr; type: ADME, organism-based; conditions: in vivo; outline: as §2
# Oryctolagus cuniculus [12] = assay: Biodistribution pattern of [123I]- ligand was evaluated in kidney of anesthetized rabbit after Intravenous injection of 50 uCi after 6 hr; type: ADME, organism-based; conditions: in vivo; outline: as §2
# Oryctolagus cuniculus [13] = assay: Cerebral biodistribution pattern of [123I]- ligand was evaluated in cerebellum of anesthetized rabbit after Intravenous injection of 50 uCi after 4 hr; type: ADME, organism-based; conditions: in vivo; outline: as §1
# Oryctolagus cuniculus [14] = assay: Biodistribution pattern of [123I]- ligand was evaluated in right ventricular muscle of anesthetized rabbit after Intravenous injection of 50 uCi after 6 hr; type: ADME, organism-based, Muscle tissue; conditions: in vivo; outline: as §1
# Oryctolagus cuniculus [15] = assay: Biodistribution pattern of [123I]- ligand was evaluated in left ventricular muscle of anesthetized rabbit after Intravenous injection of 50 uCi after 30 min; type: ADME, organism-based, Muscle tissue; conditions: in vivo, 0.5 h; outline: as §2
# Oryctolagus cuniculus [16] = assay: Biodistribution pattern of [123I]- ligand was evaluated in left ventricular muscle of anesthetized rabbit after Intravenous injection of 50 uCi after 5 min; type: ADME, organism-based, Muscle tissue; conditions: in vivo; outline: as §2
# Oryctolagus cuniculus [17] = assay: Biodistribution pattern of [123I]- ligand was evaluated in blood of anesthetized rabbit after Intravenous injection of 50 uCi after 5 min; type: ADME, organism-based; conditions: in vivo; outline: as §2
# Oryctolagus cuniculus [18] = assay: Biodistribution pattern of [123I]- ligand was evaluated in fat of anesthetized rabbit after Intravenous injection of 50 uCi after 5 min; type: ADME, organism-based, Adipose tissue; conditions: in vivo; outline: as §2
# Oryctolagus cuniculus [19] = assay: Cerebral biodistribution pattern of [123I]- ligand was evaluated in hypothalamus of anesthetized rabbit after Intravenous injection of 50 uCi after 1 hr; type: ADME, organism-based; conditions: in vivo; outline: as §1
# Oryctolagus cuniculus [20] = assay: Biodistribution pattern of [123I]- ligand was evaluated in fat of anesthetized rabbit after Intravenous injection of 50 uCi after 4 hr; type: ADME, organism-based, Adipose tissue; conditions: in vivo; outline: as §2
# Oryctolagus cuniculus [21] = assay: Cerebral biodistribution pattern of [123I]- ligand was evaluated in hypothalamus of anesthetized rabbit after Intravenous injection of 50 uCi after 4 hr; type: ADME, organism-based; conditions: in vivo; outline: as §1
# Oryctolagus cuniculus [22] = assay: Biodistribution pattern of [123I]- ligand was evaluated in intestine of anesthetized rabbit after Intravenous injection of 50 uCi after 2 hr; type: ADME, organism-based; conditions: in vivo; outline: as §2
# Oryctolagus cuniculus [23] = assay: Biodistribution pattern of [123I]- ligand was evaluated in right ventricular muscle of anesthetized rabbit after Intravenous injection of 50 uCi after 2 hr; type: ADME, organism-based, Muscle tissue; conditions: in vivo; outline: as §1
# Oryctolagus cuniculus [24] = assay: Biodistribution pattern of [123I]- ligand was evaluated in left atrial muscle of anesthetized rabbit after Intravenous injection of 50 uCi after 2 hr; type: ADME, organism-based, Muscle tissue; conditions: in vivo; outline: as §2
# Oryctolagus cuniculus [25] = assay: Cerebral biodistribution pattern of [123I]- ligand was evaluated in pituitary gland of anesthetized rabbit after Intravenous injection of 50 uCi after 24 hr; type: ADME, organism-based; conditions: in vivo; outline: as §1
# Oryctolagus cuniculus [26] = assay: Biodistribution pattern of [123I]- ligand was evaluated in intestine of anesthetized rabbit after Intravenous injection of 50 uCi after 24 hr; type: ADME, organism-based; conditions: in vivo; outline: as §2
# Oryctolagus cuniculus [27] = assay: Biodistribution pattern of [123I]- ligand was evaluated in lung of anesthetized rabbit after Intravenous injection of 50 uCi after 30 min; type: ADME, organism-based; conditions: in vivo, 0.5 h; outline: as §2
# Oryctolagus cuniculus [28] = assay: Cerebral biodistribution pattern of [123I]- ligand was evaluated in thalamus of anesthetized rabbit after Intravenous injection of 50 uCi after 2 hr; type: ADME, organism-based; conditions: in vivo; outline: as §1
# Oryctolagus cuniculus [29] = assay: Biodistribution pattern of [123I]- ligand was evaluated in intestine of anesthetized rabbit after Intravenous injection of 50 uCi after 5 min; type: ADME, organism-based; conditions: in vivo; outline: as §2
# Oryctolagus cuniculus [30] = assay: Cerebral biodistribution pattern of [123I]- ligand was evaluated in cerebellum of anesthetized rabbit after Intravenous injection of 50 uCi after 24 hr; type: ADME, organism-based; conditions: in vivo; outline: as §1
# Oryctolagus cuniculus [31] = assay: Biodistribution pattern of [123I]- ligand was evaluated in muscle of anesthetized rabbit after Intravenous injection of 50 uCi after 2 hr; type: ADME, organism-based, Muscle tissue; conditions: in vivo; outline: as §2
# Oryctolagus cuniculus [32] = assay: Biodistribution pattern of [123I]- ligand was evaluated in left ventricular muscle of anesthetized rabbit after Intravenous injection of 50 uCi after 1 hr; type: ADME, organism-based, Muscle tissue; conditions: in vivo; outline: as §2
# Oryctolagus cuniculus [33] = assay: Biodistribution pattern of [123I]- ligand was evaluated in lung of anesthetized rabbit after Intravenous injection of 50 uCi after 5 min; type: ADME, organism-based; conditions: in vivo; outline: as §2
# Oryctolagus cuniculus [34] = assay: Cerebral biodistribution pattern of [123I]- ligand was evaluated in hypothalamus of anesthetized rabbit after Intravenous injection of 50 uCi after 24 hr; type: ADME, organism-based; conditions: in vivo; outline: as §1
# Oryctolagus cuniculus [35] = assay: Biodistribution pattern of [123I]- ligand was evaluated in left ventricular muscle of anesthetized rabbit after Intravenous injection of 50 uCi after 2 hr; type: ADME, organism-based, Muscle tissue; conditions: in vivo; outline: as §2
# Oryctolagus cuniculus [36] = assay: Cerebral biodistribution pattern of [123I]- ligand was evaluated in frontal cortex of anesthetized rabbit after Intravenous injection of 50 uCi after 24 hr; type: ADME, organism-based; conditions: in vivo; outline: as §1
# Oryctolagus cuniculus [37] = assay: Cerebral biodistribution pattern of [123I]- ligand was evaluated in frontal cortex of anesthetized rabbit after Intravenous injection of 50 uCi after 2 hr; type: ADME, organism-based; conditions: in vivo; outline: as §1
# Oryctolagus cuniculus [38] = assay: Biodistribution pattern of [123I]- ligand was evaluated in kidney of anesthetized rabbit after Intravenous injection of 50 uCi after 4 hr; type: ADME, organism-based; conditions: in vivo; outline: as §2
smiles,measurement,setting,value
CC(C)(/C=C/I)NC[C@H](O)COc1cccc2[nH]c3ccccc3c12,ID x kg of body weight/g of tissue,Oryctolagus cuniculus [1],< 0.15%
same,ID x kg of body weight/g of tissue,Oryctolagus cuniculus [2],0.03%
same,ID x kg of body weight/g of tissue,Oryctolagus cuniculus [3],0.07%
same,ID x kg of body weight/g of tissue,Oryctolagus cuniculus [4],0.41%
same,ID x kg of body weight/g of tissue,Oryctolagus cuniculus [5],< 0.1%
same,ID x kg of body weight/g of tissue,Oryctolagus cuniculus [6],0.15%
same,ID x kg of body weight/g of tissue,Oryctolagus cuniculus [7],0.92%
same,ID x kg of body weight/g of tissue,Oryctolagus cuniculus [8],0.05%
same,ID x kg of body weight/g of tissue,Oryctolagus cuniculus [9],0.03%
same,ID x kg of body weight/g of tissue,Oryctolagus cuniculus [10],0.02%
same,ID x kg of body weight/g of tissue,Oryctolagus cuniculus [11],0.04%
same,ID x kg of body weight/g of tissue,Oryctolagus cuniculus [12],0.04%
same,ID x kg of body weight/g of tissue,Oryctolagus cuniculus [13],0.13%
same,ID x kg of body weight/g of tissue,Oryctolagus cuniculus [14],0.08%
same,ID x kg of body weight/g of tissue,Oryctolagus cuniculus [15],< 0.26%
same,ID x kg of body weight/g of tissue,Oryctolagus cuniculus [16],0.52%
same,ID x kg of body weight/g of tissue,Oryctolagus cuniculus [17],0.03%
same,ID x kg of body weight/g of tissue,Oryctolagus cuniculus [18],0.008%
same,ID x kg of body weight/g of tissue,Oryctolagus cuniculus [19],0.06%
same,ID x kg of body weight/g of tissue,Oryctolagus cuniculus [20],0.02%
same,ID x kg of body weight/g of tissue,Oryctolagus cuniculus [21],0.03%
same,ID x kg of body weight/g of tissue,Oryctolagus cuniculus [22],0.13%
same,ID x kg of body weight/g of tissue,Oryctolagus cuniculus [23],0.18%
same,ID x kg of body weight/g of tissue,Oryctolagus cuniculus [24],0.17%
same,ID x kg of body weight/g of tissue,Oryctolagus cuniculus [25],0.03%
same,ID x kg of body weight/g of tissue,Oryctolagus cuniculus [26],0.02%
same,ID x kg of body weight/g of tissue,Oryctolagus cuniculus [27],< 1.74%
same,ID x kg of body weight/g of tissue,Oryctolagus cuniculus [28],0.05%
same,ID x kg of body weight/g of tissue,Oryctolagus cuniculus [29],0.16%
same,ID x kg of body weight/g of tissue,Oryctolagus cuniculus [30],0.07%
same,ID x kg of body weight/g of tissue,Oryctolagus cuniculus [31],0.05%
same,ID x kg of body weight/g of tissue,Oryctolagus cuniculus [32],0.2%
same,ID x kg of body weight/g of tissue,Oryctolagus cuniculus [33],5.75%
same,ID x kg of body weight/g of tissue,Oryctolagus cuniculus [34],0.02%
same,ID x kg of body weight/g of tissue,Oryctolagus cuniculus [35],0.2%
same,ID x kg of body weight/g of tissue,Oryctolagus cuniculus [36],0.01%
same,ID x kg of body weight/g of tissue,Oryctolagus cuniculus [37],0.09%
same,ID x kg of body weight/g of tissue,Oryctolagus cuniculus [38],0.05%
